Data reported in ChEMBL document CHEMBL5678815 (Clin Cancer Res, 2017).

Experiments:
[1] = molecular target: AP2-associated protein kinase 1 (Homo sapiens) (UniProt Q2M2I8); experiment: Inhibition of human AAK1 assessed as remaining activity at 1 uM by ATP-competition binding assay relative to control
How it was run: (§1)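 KINOMEscan ATP-site-dependent competition binding panel of 395 human kinases, with compound tested at 1 μM. Binding is reported as remaining signal relative to control.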

[2] = molecular target: RAC-beta serine/threonine-protein kinase (Homo sapiens) (UniProt P31751); experiment: Inhibition of human AKT2 assessed as remaining activity at 1 uM by ATP-competition binding assay relative to control; how it was run: as §1
[3] = molecular target: Calcium/calmodulin-dependent protein kinase type 1 (Homo sapiens) (UniProt Q14012); experiment: Inhibition of human CAMK1 assessed as remaining activity at 1 uM by ATP-competition binding assay relative to control; how it was run: as §1
[4] = molecular target: Calcium/calmodulin-dependent protein kinase type 1G (Homo sapiens) (UniProt Q96NX5); experiment: Inhibition of human CAMK1G assessed as remaining activity at 1 uM by ATP-competition binding assay relative to control; how it was run: as §1
Sequence of Calcium/calmodulin-dependent protein kinase type 1G (Homo sapiens) (Q96NX5 whole entry): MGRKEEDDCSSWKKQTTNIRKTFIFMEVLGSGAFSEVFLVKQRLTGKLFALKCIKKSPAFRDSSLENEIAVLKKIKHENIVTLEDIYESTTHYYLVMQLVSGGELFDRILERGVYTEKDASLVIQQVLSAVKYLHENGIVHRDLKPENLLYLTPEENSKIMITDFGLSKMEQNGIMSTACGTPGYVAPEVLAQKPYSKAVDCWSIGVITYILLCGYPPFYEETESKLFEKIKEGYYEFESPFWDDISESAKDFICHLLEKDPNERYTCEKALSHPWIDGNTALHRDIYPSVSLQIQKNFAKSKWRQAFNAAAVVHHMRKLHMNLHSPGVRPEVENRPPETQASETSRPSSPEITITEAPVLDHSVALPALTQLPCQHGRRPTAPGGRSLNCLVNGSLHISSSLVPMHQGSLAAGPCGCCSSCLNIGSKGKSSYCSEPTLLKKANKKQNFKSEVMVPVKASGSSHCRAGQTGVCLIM

[5] = molecular target: Calcium/calmodulin-dependent protein kinase type II subunit alpha (Homo sapiens) (UniProt Q9UQM7); experiment: Inhibition of human CAMK2A assessed as remaining activity at 1 uM by ATP-competition binding assay relative to control; how it was run: as §1
[6] = molecular target: Cyclin-dependent kinase 7 (Homo sapiens) (UniProt P50613); experiment: Inhibition of human CDK7 assessed as remaining activity at 1 uM by ATP-competition binding assay relative to control; how it was run: as §1
Sequence of Cyclin-dependent kinase 7 (Homo sapiens) (P50613 whole entry): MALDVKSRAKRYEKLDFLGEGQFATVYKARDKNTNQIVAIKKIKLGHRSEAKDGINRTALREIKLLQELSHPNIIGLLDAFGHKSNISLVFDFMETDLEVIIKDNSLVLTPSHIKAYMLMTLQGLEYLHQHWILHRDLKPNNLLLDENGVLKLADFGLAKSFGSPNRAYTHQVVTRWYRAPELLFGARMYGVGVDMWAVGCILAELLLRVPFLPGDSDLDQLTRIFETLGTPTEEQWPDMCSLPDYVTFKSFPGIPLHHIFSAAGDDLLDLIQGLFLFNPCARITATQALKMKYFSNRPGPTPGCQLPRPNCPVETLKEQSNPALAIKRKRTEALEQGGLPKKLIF

[7] = molecular target: Cyclin-dependent kinase 9 (Homo sapiens) (UniProt P50750); experiment: Inhibition of human CDK9 assessed as remaining activity at 1 uM by ATP-competition binding assay relative to control; how it was run: as §1
[8] = molecular target: Casein kinase I isoform gamma-1 (Homo sapiens) (UniProt Q9HCP0); experiment: Inhibition of human CSNK1G1 assessed as remaining activity at 1 uM by ATP-competition binding assay relative to control; how it was run: as §1
[9] = molecular target: Casein kinase II subunit alpha (Homo sapiens) (UniProt P68400); experiment: Inhibition of human CSNK2A1 assessed as remaining activity at 1 uM by ATP-competition binding assay relative to control; how it was run: as §1
Sequence of Casein kinase II subunit alpha (Homo sapiens) (P68400 whole entry, looked up): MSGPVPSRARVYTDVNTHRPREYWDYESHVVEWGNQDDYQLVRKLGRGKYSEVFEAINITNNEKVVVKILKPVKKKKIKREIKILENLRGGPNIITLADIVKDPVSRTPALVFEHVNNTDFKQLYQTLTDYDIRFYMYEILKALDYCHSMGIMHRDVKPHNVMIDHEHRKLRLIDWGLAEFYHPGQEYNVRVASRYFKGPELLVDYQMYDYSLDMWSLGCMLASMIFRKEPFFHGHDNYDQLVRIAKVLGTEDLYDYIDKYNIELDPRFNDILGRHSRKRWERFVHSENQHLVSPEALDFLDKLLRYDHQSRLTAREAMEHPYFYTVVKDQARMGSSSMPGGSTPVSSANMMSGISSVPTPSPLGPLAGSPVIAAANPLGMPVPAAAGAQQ

[10] = molecular target: Ephrin type-A receptor 2 (Homo sapiens) (UniProt P29317); experiment: Inhibition of human EPHA2 assessed as remaining activity at 1 uM by ATP-competition binding assay relative to control; how it was run: as §1
[11] = molecular target: Ephrin type-A receptor 7 (Homo sapiens) (UniProt Q15375); experiment: Inhibition of human EPHA7 assessed as remaining activity at 1 uM by ATP-competition binding assay relative to control; how it was run: as §1
[12] = molecular target: Serine/threonine-protein kinase/endoribonuclease IRE1 (Homo sapiens) (UniProt O75460); experiment: Inhibition of human ERN1 assessed as remaining activity at 1 uM by ATP-competition binding assay relative to control
How it was run: (§2)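 Single-point profiling at 1μM in an ATP-site-dependent competition binding assay across a panel of 395 human kinases, including mutant forms. The read-out is kinase binding signal in the presence of test agent, expressed as inhibition relative to the control signal. This screen assessed noncovalent binding interactions.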

[13] = tested on: eIF-2-alpha kinase GCN2 (Homo sapiens), Q9P2K8 [S808G]; experiment: Inhibition of human GCN2 S808G mutant kinase domain 2 assessed as remaining activity at 1 uM by ATP-competition binding assay relative to control; how it was run: as §2
[14] = molecular target: Tyrosine-protein kinase JAK1 (Homo sapiens) (UniProt P23458); experiment: Inhibition of human JAK1 JH2 domain assessed as remaining activity at 1 uM by ATP-competition binding assay relative to control; how it was run: as §2
[15] = molecular target: Serine/threonine-protein kinase MARK2 (Homo sapiens) (UniProt Q7KZI7); experiment: Inhibition of human MARK2 assessed as remaining activity at 1 uM by ATP-competition binding assay relative to control; how it was run: as §2
[16] = tested on: Mast/stem cell growth factor receptor Kit (Homo sapiens), P10721 [V559D]; experiment: Inhibition of human KIT V559D mutant assessed as remaining activity at 1 uM by ATP-competition binding assay relative to control; how it was run: as §2
[17] = molecular target: Myosin light chain kinase (Homo sapiens) (UniProt Q32MK0); experiment: Inhibition of human MLCK assessed as remaining activity at 1 uM by ATP-competition binding assay relative to control; how it was run: as §2
[18] = molecular target: Serine/threonine-protein kinase 4 (Homo sapiens) (UniProt Q13043); experiment: Inhibition of human MST1 assessed as remaining activity at 1 uM by ATP-competition binding assay relative to control; how it was run: as §2
Sequence of Serine/threonine-protein kinase 4 (Homo sapiens) (Q13043 whole entry): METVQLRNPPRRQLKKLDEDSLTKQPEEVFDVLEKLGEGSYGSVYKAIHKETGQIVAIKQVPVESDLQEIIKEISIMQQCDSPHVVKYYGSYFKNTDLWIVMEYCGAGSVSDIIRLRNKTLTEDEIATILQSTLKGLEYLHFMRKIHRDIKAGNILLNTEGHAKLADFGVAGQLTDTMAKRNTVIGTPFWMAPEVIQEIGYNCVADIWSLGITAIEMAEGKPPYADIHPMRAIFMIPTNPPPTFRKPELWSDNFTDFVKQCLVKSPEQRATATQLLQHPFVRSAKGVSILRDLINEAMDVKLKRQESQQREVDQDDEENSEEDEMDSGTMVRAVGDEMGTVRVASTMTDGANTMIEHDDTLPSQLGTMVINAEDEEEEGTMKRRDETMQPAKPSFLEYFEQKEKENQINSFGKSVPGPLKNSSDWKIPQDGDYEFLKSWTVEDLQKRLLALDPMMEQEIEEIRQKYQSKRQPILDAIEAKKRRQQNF

[19] = molecular target: Serine/threonine-protein kinase PAK 2 (Homo sapiens) (UniProt Q13177); experiment: Inhibition of human PAK2 assessed as remaining activity at 1 uM by ATP-competition binding assay relative to control; how it was run: as §2
Sequence of Serine/threonine-protein kinase PAK 2 (Homo sapiens) (Q13177 whole entry): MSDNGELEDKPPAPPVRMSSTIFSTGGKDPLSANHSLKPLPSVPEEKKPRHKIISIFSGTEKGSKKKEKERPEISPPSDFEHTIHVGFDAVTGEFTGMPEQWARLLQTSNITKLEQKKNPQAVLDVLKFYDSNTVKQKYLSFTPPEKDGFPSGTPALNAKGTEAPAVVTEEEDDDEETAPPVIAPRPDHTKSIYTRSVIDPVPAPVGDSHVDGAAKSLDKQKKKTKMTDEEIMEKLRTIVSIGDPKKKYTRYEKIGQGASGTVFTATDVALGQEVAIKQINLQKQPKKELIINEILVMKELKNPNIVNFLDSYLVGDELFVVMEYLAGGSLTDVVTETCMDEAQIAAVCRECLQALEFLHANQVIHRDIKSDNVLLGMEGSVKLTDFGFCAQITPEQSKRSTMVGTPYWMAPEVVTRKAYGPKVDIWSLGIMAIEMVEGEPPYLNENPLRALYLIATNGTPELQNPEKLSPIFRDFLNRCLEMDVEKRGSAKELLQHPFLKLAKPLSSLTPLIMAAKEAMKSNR

[20] = molecular target: cAMP-dependent protein kinase catalytic subunit alpha (Homo sapiens) (UniProt P17612); experiment: Inhibition of human PKAC-alpha assessed as remaining activity at 1 uM by ATP-competition binding assay relative to control
How it was run: (§3)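 Single-concentration (1 μM) screen in an ATP-site-dependent competition binding assay (KINOMEscan, outsourced) covering 395 human kinases, mutants included. Non-covalent binding was read as the remaining signal relative to the control signal.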

[21] = molecular target: Serine/threonine-protein kinase PRP4 homolog (Homo sapiens) (UniProt Q13523); experiment: Inhibition of human PRP4 assessed as remaining activity at 1 uM by ATP-competition binding assay relative to control; how it was run: as §3
[22] = molecular target: Ribosomal protein S6 kinase alpha-4 (Homo sapiens) (UniProt O75676); experiment: Inhibition of human RPS6KA4 assessed as remaining activity at 1 uM by ATP-competition binding assay relative to control; how it was run: as §3
[23] = molecular target: Ribosomal protein S6 kinase alpha-5 (Homo sapiens) (UniProt O75582); experiment: Inhibition of human RPS6KA5 assessed as remaining activity at 1 uM by ATP-competition binding assay relative to control; how it was run: as §3
[24] = molecular target: Serine/threonine-protein kinase SIK1 (Homo sapiens) (UniProt P57059); experiment: Inhibition of human SIK assessed as remaining activity at 1 uM by ATP-competition binding assay relative to control; how it was run: as §3
[25] = molecular target: Tyrosine-protein kinase Srms (Homo sapiens) (UniProt Q9H3Y6); experiment: Inhibition of human SRMS assessed as remaining activity at 1 uM by ATP-competition binding assay relative to control; how it was run: as §3
[26] = molecular target: SRSF protein kinase 1 (Homo sapiens) (UniProt Q96SB4); experiment: Inhibition of human SRPK1 assessed as remaining activity at 1 uM by ATP-competition binding assay relative to control; how it was run: as §3
Sequence of SRSF protein kinase 1 (Homo sapiens) (Q96SB4 whole entry): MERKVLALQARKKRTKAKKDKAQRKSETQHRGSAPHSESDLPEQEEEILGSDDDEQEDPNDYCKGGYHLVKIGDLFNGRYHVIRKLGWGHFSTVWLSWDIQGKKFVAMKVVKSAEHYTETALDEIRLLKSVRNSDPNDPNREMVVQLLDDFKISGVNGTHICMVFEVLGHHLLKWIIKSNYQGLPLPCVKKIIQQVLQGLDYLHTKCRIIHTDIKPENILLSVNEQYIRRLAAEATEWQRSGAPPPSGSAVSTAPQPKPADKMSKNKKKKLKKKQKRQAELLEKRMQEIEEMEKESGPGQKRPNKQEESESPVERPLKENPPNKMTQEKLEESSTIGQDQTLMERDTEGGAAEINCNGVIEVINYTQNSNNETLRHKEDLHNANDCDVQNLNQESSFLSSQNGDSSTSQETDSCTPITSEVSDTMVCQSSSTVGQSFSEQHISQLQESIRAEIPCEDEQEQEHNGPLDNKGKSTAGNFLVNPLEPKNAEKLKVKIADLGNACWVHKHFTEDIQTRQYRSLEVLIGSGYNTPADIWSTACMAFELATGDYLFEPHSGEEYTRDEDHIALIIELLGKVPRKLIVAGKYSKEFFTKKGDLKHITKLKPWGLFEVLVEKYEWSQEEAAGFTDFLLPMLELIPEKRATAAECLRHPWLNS

[27] = molecular target: Tyrosine-protein kinase receptor Tie-1 (Homo sapiens) (UniProt P35590); experiment: Inhibition of human TIE1 assessed as remaining activity at 1 uM by ATP-competition binding assay relative to control; how it was run: as §3
[28] = molecular target: Serine/threonine-protein kinase TNNI3K (Homo sapiens) (UniProt Q59H18); experiment: Inhibition of human TNNI3K assessed as remaining activity at 1 uM by ATP-competition binding assay relative to control; how it was run: as §3
[29] = molecular target: Tyrosine-protein kinase TXK (Homo sapiens) (UniProt P42681); experiment: Inhibition of human TXK assessed as remaining activity at 1 uM by ATP-competition binding assay relative to control; how it was run: as §3
Sequence of Tyrosine-protein kinase TXK (Homo sapiens) (P42681 whole entry): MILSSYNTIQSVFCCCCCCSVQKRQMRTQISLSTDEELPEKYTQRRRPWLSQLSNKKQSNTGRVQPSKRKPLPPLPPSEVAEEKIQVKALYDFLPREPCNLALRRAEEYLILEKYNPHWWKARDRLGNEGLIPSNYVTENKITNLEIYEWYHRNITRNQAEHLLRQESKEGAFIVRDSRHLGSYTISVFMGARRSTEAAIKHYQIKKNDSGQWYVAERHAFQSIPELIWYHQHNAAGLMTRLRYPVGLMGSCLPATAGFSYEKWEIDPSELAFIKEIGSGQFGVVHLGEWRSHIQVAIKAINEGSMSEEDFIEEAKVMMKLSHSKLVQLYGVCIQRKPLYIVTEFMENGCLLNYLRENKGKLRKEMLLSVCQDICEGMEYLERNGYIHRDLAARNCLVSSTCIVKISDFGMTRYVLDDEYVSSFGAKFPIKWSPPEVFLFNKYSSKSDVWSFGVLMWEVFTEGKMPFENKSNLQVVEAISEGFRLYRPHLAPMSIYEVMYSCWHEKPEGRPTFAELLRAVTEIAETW

[30] = molecular target: Mitogen-activated protein kinase kinase kinase 19 (Homo sapiens) (UniProt Q56UN5); experiment: Inhibition of human YSK4 assessed as remaining activity at 1 uM by ATP-competition binding assay relative to control; how it was run: as §3
Sequence of Mitogen-activated protein kinase kinase kinase 19 (Homo sapiens) (Q56UN5 whole entry): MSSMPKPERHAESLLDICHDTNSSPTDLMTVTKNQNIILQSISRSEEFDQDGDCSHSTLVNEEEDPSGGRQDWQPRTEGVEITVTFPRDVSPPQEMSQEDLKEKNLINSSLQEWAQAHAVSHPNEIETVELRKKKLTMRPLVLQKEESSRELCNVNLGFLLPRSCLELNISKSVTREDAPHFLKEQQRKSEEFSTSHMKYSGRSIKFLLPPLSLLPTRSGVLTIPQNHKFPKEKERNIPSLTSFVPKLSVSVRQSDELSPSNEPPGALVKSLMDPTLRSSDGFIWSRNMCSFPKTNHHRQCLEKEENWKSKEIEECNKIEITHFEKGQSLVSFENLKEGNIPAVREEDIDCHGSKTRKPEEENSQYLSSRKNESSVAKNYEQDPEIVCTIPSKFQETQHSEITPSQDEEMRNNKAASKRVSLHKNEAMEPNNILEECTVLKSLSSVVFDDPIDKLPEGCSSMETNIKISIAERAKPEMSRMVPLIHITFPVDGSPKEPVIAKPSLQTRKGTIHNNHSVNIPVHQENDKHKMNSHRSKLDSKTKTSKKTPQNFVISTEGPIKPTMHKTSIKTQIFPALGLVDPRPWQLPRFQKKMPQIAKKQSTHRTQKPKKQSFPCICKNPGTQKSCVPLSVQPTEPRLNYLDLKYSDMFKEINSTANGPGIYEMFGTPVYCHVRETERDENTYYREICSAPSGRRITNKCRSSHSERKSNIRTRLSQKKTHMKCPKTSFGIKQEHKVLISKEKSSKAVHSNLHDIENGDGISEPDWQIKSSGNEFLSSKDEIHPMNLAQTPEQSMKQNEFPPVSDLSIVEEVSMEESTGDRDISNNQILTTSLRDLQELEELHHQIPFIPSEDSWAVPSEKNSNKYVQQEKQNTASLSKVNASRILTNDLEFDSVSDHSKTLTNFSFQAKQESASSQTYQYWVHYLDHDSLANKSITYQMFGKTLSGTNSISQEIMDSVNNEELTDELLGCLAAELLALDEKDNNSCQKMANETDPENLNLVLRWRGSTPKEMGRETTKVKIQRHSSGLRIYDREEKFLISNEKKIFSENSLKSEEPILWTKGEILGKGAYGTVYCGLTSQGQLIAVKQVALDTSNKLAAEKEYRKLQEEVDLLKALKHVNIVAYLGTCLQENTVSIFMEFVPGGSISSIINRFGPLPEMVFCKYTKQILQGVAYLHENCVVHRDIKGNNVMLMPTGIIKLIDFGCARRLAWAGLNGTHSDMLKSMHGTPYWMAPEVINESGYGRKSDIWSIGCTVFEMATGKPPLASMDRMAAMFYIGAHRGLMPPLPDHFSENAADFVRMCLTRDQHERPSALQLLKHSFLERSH

CC#CC(=O)N1CCC[C@H]1c1nc(-c2ccc(C(=O)Nc3ccccn3)cc2)c2c(N)nccn12 [ACALABRUTINIB]
Activity [1]: 86%
Activity [2]: 100%
Activity [3]: 87%
Activity [4]: 95%
Activity [5]: 90%
Activity [6]: 74%
Activity [7]: 87%
Activity [8]: 78%
Activity [9]: 54%
Activity [10]: 91%
Activity [11]: 94%
Activity [12]: 85%
Activity [13]: 90%
Activity [14]: 71%
Activity [15]: 59%
Activity [16]: 53%
Activity [17]: 99%
Activity [18]: 87%
Activity [19]: 78%
Activity [20]: 77%
Activity [21]: 86%
Activity [22]: 90%
Activity [23]: 84%
Activity [24]: 88%
Activity [25]: 67%
Activity [26]: 67%
Activity [27]: 89%
Activity [28]: 38%
Activity [29]: 24%
Activity [30]: 90%
